Usually Ki stands for the equilibrium dissociation constant of an inhibitor or competing ligand from its target. A word on the MIC90: it is an inhibitory concentration at the 90% level, which refers to growth in some studies and to a panel of isolates in others.

Values after ≈ are worked out from the molar mass of the structure shown.

The values below come from ChEMBL document CHEMBL4732165, “Analogues of the Herbicide, N-Hydroxy-N-isopropyloxamate, Inhibit Mycobacterium tuberculosis Ketol-Acid Reductoisomerase and Their Prodrugs Are Promising Anti-TB Drug Leads” (J Med Chem, 2021).

The nature of data set [1]: Inhibition of Mycobacterium tuberculosis KARI using 2-acetolactate as substrate preincubated for 30 mins in presence of Mg2+ and NADPH followed by substrate addition by Morrison's equation analysis. The method, boiled down:
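0.27 μM MtKARI preincubated 30 min at 25 °C with inhibitor, 50 μM NADPH and 50 mM Mg²⁺ in 0.1 M Tris-HCl pH 8. Reaction started with 200 μM 2-acetolactate, and A340 decrease followed for 5 min. Compounds above 80% inhibition at 100 μM were retested at 1 nM−100 μM. Ki from Morrison equation fit.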

Data set [2] concerns Mycobacterium tuberculosis. Description: Antimycobacterial activity against Mycobacterium tuberculosis H37Ra assessed as reduction in bacterial growth incubated for 5 days by resazurin dye based assay. Format: functional. The note with it: 120 h, time 5 day. The method, boiled down: (§1)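 REMA in defined minimal medium (KH2PO4, Na2HPO4, L-asparagine, ferric ammonium citrate, MgSO4, CaCl2, ZnSO4, 0.1% glycerol) at 37 °C. Compounds 2-fold serially diluted from 30 μM. Fluorescence (ex 530/em 590 nm) read 24 h after resazurin.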

A short description of data set [3]: Selectivity ratio of IC50 for Mycobacterium tuberculosis KARI to IC50 for Slackia exigua KARI.
A short description of data set [4]: Inhibition of Slackia exigua KARI.
Data set [5] can be described thus: Inhibition of Mycobacterium tuberculosis KARI expressed in Escherichia coli BL21 using 2-acetolactate as substrate in presence of NADPH by spectrophotometric analysis.
Data set [6] in a line: Inhibition of Escherichia coli KARI using acetolactate as substrate assessed as slow and tight binding by measuring initial inhibition constant in presence of NADPH by spectrophotometric analysis.
The nature of data set [7]: Inhibition of Escherichia coli KARI using acetolactate as substrate assessed as slow and tight binding by measuring steady-state inhibition constant in presence of NADPH by spectrophotometric analysis.
For data set [8], the system named is Mycobacterium tuberculosis. Nature of the data set: Antimycobacterial activity against Mycobacterium tuberculosis H37Rv assessed as reduction in bacterial growth incubated for 5 days in presence of BCAA by resazurin dye based assay. The note with it: 120 h, time 5 day. Format: functional. The procedure, abridged:
(§2)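 REMA as for the unsupplemented assay, but with medium supplemented with 1 mM each of leucine, isoleucine and valine. Defined minimal medium at 37 °C. Log-phase inoculum at final OD 0.001 (H37Ra) or 0.003 (H37Rv). 2-fold dilutions from 30 μM. Resazurin fluorescence (530/590 nm) read after 24 h.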
In general terms: Alamar Blue is a resazurin reagent that responds to reducing activity.

For data set [9], the system named is Mycobacterium tuberculosis. Nature of the data set: Antimycobacterial activity against Mycobacterium tuberculosis H37Ra assessed as reduction in bacterial growth incubated for 5 days in presence of BCAA by resazurin dye based assay. Format: functional. The note with it: 120 h, time 5 day. The procedure, abridged: as §2
Data set [10] concerns Mycobacterium tuberculosis. Description: Antimycobacterial activity against Mycobacterium tuberculosis H37Rv assessed as reduction in bacterial growth incubated for 5 days by resazurin dye based assay. Format: functional. The note with it: 120 h, time 5 day. The procedure, abridged:
as §1

The nature of data set [11]: Selectivity ratio of MIC for antimycobacterial activity against Mycobacterium tuberculosis H37Ra in presence of BCAA to MIC for antimycobacterial activity against Mycobacterium tuberculosis H37Ra in absence of BCAA. Format: functional.
The nature of data set [12]: Selectivity index, ratio of MIC for antimycobacterial activity against Mycobacterium tuberculosis H37Rv in presence of BCAA to MIC for antimycobacterial activity against Mycobacterium tuberculosis H37Rv in absence of BCAA. Format: functional.
The subject of data set [13] is Mycobacterium tuberculosis. Nature of the data set: Potency index, ratio of IC50 for IpOHA to IC50 for test compound for inhibition of Mycobacterium tuberculosis KARI using 2-acetolactate as substrate.
For another data set, the system named is RAW264.7. Nature of the data set: Cytotoxicity against mouse RAW264.7 cells up to 100 uM incubated for 24 to 48 hrs by MTT assay. Format: cell-based. The following applies: time 24-48 hrs. The procedure, abridged: (§3)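 Cells grown to 80% confluency, RAW 264.7 and HEK293 in DMEM, SW620 in RPMI, each with 10% FBS and 1 mM nonessential amino acids. Seeded at 2×10⁵ (RAW 264.7), 5×10³ (HEK293) or 2×10³ (SW620) per well and held 24−48 h at 37 °C, 5% CO2. Twofold dilutions added at 1% DMSO final, then overnight incubation. MTT 3 h, DMSO solubilisation, A570.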
In general terms: Tetrazolium dyes change colour on reduction, which living cells bring about.

A further data set relates to HEK293. Description: Cytotoxicity against human HEK293 cells up to 50 uM incubated for 24 to 48 hrs by MTT assay. Format: cell-based. The following applies: time 24-48 hrs. The procedure, abridged:
as §3

Another data set concerns SW-620. Description: Cytotoxicity against human SW-620 cells up to 50 uM incubated for 24 to 48 hrs by MTT assay. Format: cell-based. The note with it: time 24-48 hrs. The procedure, abridged:
as §3

For the molecule `CCOC(=O)C(=O)N(O)C(C)CC(C)C` (stereo not drawn), in data set [1], the Ki stood at 2660 nM.
As to `CCN(CC)C(=O)C(=O)O`, in data set [1], the Ki was over 20000 nM.
On to `O=C(O)C(=O)N(C1CCCCC1)C1CCCCC1`, for which the Ki in data set [1] was over 20000 nM.
Take `O=C(O)CC(=O)N(O)C1CCCC1`: in data set [1], the Ki is over 20000 nM.
Take `CCCCCCCCCCCCCCCCCCOC(=O)C(=O)N(O)C1CCCC1`: the MIC90 in data set [2] was over 30 µM.
`CC(C)NC(=O)C(=O)O`: the inhibition constant (Ki) in data set [1] is over 20000 nM.
The same measure, in the same setting: the figure for `CCOC(=O)C(=O)N(C1CCCCC1)C1CCCCC1` is over 20000 nM.
On to `CCCCCCOC(=O)C(=O)N(O)C1CCCC1`, for which the MIC90 in data set [2] was over 30 µM.
As to `CCOC(=O)C(=O)NCc1ccccc1`, in data set [1], the inhibitory constant (Ki) is over 20000 nM.
Regarding `CC(C)CC(C)N(O)C(=O)C(=O)O` (stereo not drawn), in data set [1], the Ki came out at 660 nM.
On the same count and under the same terms, the figure for `CCOC(=O)C(=O)N(O)C1CCCC1` is 32.2 nM.
`O=C(O)C(=O)N(O)C1CCCCC1`: the Ki in data set [1] came out at 39.6 nM; in data set [4], 8.5 nM. In data set [3], the Ratio IC50 was 25.
With `CCOC(=O)C(=O)N(O)C(C)c1ccccc1` (stereo not drawn), the Ki in [1] worked out at 152 nM.
As for `CC(C)N(O)C(=O)C(=O)O`, the Ki stood at 97.7 nM in data set [5], 160 nM in [6] and 0.09 nM in data set [7].
For the molecule `O=C(O)C(=O)NCc1ccccc1`, in data set [1], the Ki is over 20000 nM.
On to `COC(=O)CC(=O)N(O)C1CCCC1`, for which, in data set [1], the Ki is over 20000 nM.
In the case of `CC(c1ccccc1)N(O)C(=O)C(=O)O` (stereo not drawn), the figures for the Ki in [1] and in [4] were 97.7 nM and 193 nM, respectively. For the same molecule, in [3], the Ratio IC50 worked out at 2.
As to `CC(C)CNC(=O)C(=O)O`, the Ki in data set [1] is over 20000 nM.
As to `CCOC(=O)C(=O)N(O)C1CCNCC1`, the Ki in data set [1] amounted to 3080 nM.
In the case of `CCCCCCCCCCCCOC(=O)C(=O)N(O)C1CCCC1`, the MIC90 is 4.99 µM (≈ 1.7 µg/mL) in data set [2], 17.2 µM in data set [8], 14.1 µM in [9] and 2.97 µM (≈ 1.01 µg/mL) in data set [10]. For the same molecule, the values for the Selectivity ratio in data set [11] and in data set [12] were 3 and 6, respectively.
With `CCOC(=O)C(=O)N(O)C1CCN(C(=O)OC(C)(C)C)CC1`, in [1], the Ki is over 20000 nM.
Same read-out and setting: the figure for `CCOC(=O)C(=O)N(O)C1CCCCC1` is 1020 nM.
As to `CCCCCCCCOC(=O)C(=O)N(O)C1CCCC1`, the MIC90 amounted to 6.34 µM (≈ 1.81 µg/mL) in [2], 18.9 µM in [8], 24.9 µM in data set [9] and 2.32 µM (≈ 0.662 µg/mL) in data set [10]. In addition, the Selectivity ratio in data set [11] was found to be 3; in data set [12] it was 6.
With `O=C(O)C(=O)N(O)C1CCCC1`, the Ki stood at 19.7 nM in data set [1] and 8.5 nM in [4]. Further, the MIC90 in [10] was 219 µM (≈ 37.9 µg/mL). Moreover, the Ratio IC50 in [13] turned out to be 5.
In the case of `CCOC(=O)C(=O)N(CC)CC`, in [1], the Ki was over 20000 nM.
Regarding `CCCCCCCCCCOC(=O)C(=O)N(O)C1CCCC1`, the MIC90 in [2] is 3.01 µM (≈ 0.943 µg/mL); in data set [8] it was 15.2 µM; in data set [9], 15.3 µM; in data set [10], 2.45 µM (≈ 0.768 µg/mL). The results for the Selectivity ratio in data set [11] and in data set [12] were 3 and 6, respectively. The Activity entry in the data set with RAW264.7, with HEK293 and with SW-620 was “Non-Toxic” each time.
